High-throughput results deposited in PubChem BioAssay by several laboratories.
Only some compounds are listed: those with a hit (about 2.5% of all), similar ones and a draw of the others.
NLRP3 yeast inh – inhibitors of NALP3 inflammasome in yeast; Yeast reconstituted NLRP3/ASC/caspase-1, beta-gal luminescence, 24 h; inhibition, % at 10 µM; actives 0.39% (n = 330,000);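 active means inhibition of 50% or more; inactive means inhibition below 50%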
A1 inh – inhibitors of the anti-apoptotic protein A1, read as caspase activation; MEF A1-2A-BIM cells, Caspase-Glo 3/7 luminescence, 3 h; percent of clofoctol response, vehicle zero; caspase activation, % (no concentration beside the values); actives 0.066% (n = 330,000);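 active means over half of replicate activation scores above 10%, or exactly half above 10 with the replicate mean above 10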
MC4R antagonist – human MC4R antagonism in cAMP assay; inhibition, % at 6.5 µM; actives 0.48% (n = 360,000); MC4R-expressing cells, MTII-stimulated cAMP, LANCE TR-FRET;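 active means inhibition above its plate's cutoff, the mean of tested wells on that plate plus 3 SD, cut at about 29% in these data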
Target sequence (P32245 whole entry, looked up): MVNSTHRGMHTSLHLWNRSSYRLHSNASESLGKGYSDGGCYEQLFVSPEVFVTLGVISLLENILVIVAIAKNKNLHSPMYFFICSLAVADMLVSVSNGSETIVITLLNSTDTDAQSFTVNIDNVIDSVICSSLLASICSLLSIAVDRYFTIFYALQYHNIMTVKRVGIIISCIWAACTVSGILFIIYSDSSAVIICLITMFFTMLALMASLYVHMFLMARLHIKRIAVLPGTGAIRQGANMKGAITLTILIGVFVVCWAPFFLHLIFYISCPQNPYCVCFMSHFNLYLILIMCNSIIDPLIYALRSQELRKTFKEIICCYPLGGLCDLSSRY
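Material: human MC4R-expressing U2OS cells. Probe or stimulus: Melanotan II challenge. Dosing: 6.5 µM single dose. Times: 30-min compound, 1-h challenge, 1-h detection, room temperature. Technique: TR-FRET with Eu-cAMP and labeled anti-cAMP, 671 nm. Replication: singlicate.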
NALP1 yeast inh – inhibitors of NALP1 inflammasome in yeast. inhibition, % at 10 µM. AID 2071. actives 0.61% (n = 280,000). S. cerevisiae NALP1/ASC/caspase-1 growth, X-gal OD620, 72 h; in the data active means inhibition mostly above about 24%, no sharp cut-off; inactive means mostly below about 32%
MC4R ag barr – agonists of human melanocortin 4 receptor (MC4R) beta-arrestin. P32245. U2OS MC4R beta-arrestin complementation, luminescence; percent of melanotan II response, DMSO zero. activation, % at 8.9 µM. actives 0.98% (n = 360,000). AID 540308;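 active means activation above a per-plate cutoff, the mean activation of sample wells on that plate plus 3 SD, cut at about 8% in these data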
Tb MetRS inh – blocks T. brucei methionyl-tRNA synthetase activity. purified T. brucei MetRS, ATP depletion, Kinase-Glo luminescence. inhibition, % at 11.9 µM. actives 0.4% (n = 360,000). AID 624268;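 active means inhibition above a per-plate cutoff of the control wells' mean inhibition plus 3 SD, cut at about 5.5% in these data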
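Material: T. brucei methionyl-tRNA synthetase, purified; reagent: substrates ATP, L-methionine and bulk Escherichia coli tRNA; dosing: 11.9 µM single point; timing: 15 min plus 2 h at 25 °C; detection: luminescence of leftover ATP; evaluation: % inhibition; control set: DMSO-only wells as low control; replicates: singlicate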
MC4R barr conf – human MC4R beta-arrestin agonism confirmation. U2OS MC4R beta-arrestin recruitment, luminescence; scaled DMSO 0%, Melanotan II 100%. activation, % at 8.9 µM. actives 31% (n = 2,400). shares compounds with MC4R ag barr;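 active means mean activation across replicates above the hit cutoff set in the earlier primary screen, cut at about 8% in these data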
MOR-DOR barr ag – counter-screen for MC4R agonists: agonists of mu-delta opioid heterodimer. AID 602194. actives 5.8% (n = 2,400). U2OS PathHunter beta-arrestin, beta-gal luminescence; percent of deltorphin B response, DMSO zero. shares compounds with MC4R ag barr. activation, % at 9.2 µM;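 active means mean activation across replicates exceeds the hit threshold derived in the earlier primary screen, cut at about 18% in these data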
Hits are given with their value; n = inactive; x = no result shown.

SMILES	NLRP3 yeast inh	A1 inh	MC4R antagonist	NALP1 yeast inh	MC4R ag barr	Tb MetRS inh	MC4R barr conf	MOR-DOR barr ag
C#CCn1c(=NC(=O)c2ccc(Cl)s2)sc2cccc(OC)c21	n	n	n	n	15.0	n	n	n
O=C(/C=C/c1cccs1)c1ccco1	x	x	n	x	n	n	x	x
CCN1C(=O)[C@H]2[C@@H](c3ccc(C)cc3)N[C@]3(CCCN(CCC(C)C)C3=O)[C@H]2C1=O	x	x	n	x	n	n	x	x
Cc1cc(S(=O)(=O)N2CCOCC2)ccc1OCC(=O)Nc1ccc(F)c(Cl)c1	n	n	n	n	16	n	n	n
O=C(Oc1cccc2cccnc12)c1cccc(N2C(=O)C3C4CCC(C4)C3C2=O)c1 (stereo not drawn)	n	n	x	n	x	x	x	x
Cc1ccc(NC(=O)Nc2nc3ccccc3s2)cc1NC(=O)Nc1nc2ccccc2s1	n	n	n	n	10	n	10	n
COCCNC(=S)N/N=C/c1ccc(-c2ccc([N+](=O)[O-])cc2)o1	n	n	n	n	11	n	n	n
CC1(C(=O)Nc2ccc3c(c2)OCO3)CCN1C(=O)CCc1cccs1 (stereo not drawn)	x	x	n	x	n	n	x	x
O=c1[nH]c(CN(CCc2ccccc2)S(=O)(=O)c2ccc(Cl)cc2)nc2ccccc12	n	n	n	n	23	n	n	n
COc1ccc(OCC(O)CN2CCN(c3ccc(Cl)cc3)CC2)cc1 (stereo not drawn)	n	n	n	n	11	n	n	n
COc1ccc(/C=C2/C(=O)ON=C2c2ccccc2)cc1OC	n	n	n	n	n	n	x	x
CC(=O)c1c(C(C)=O)c(C)n(Cc2ccccc2)c1C	n	n	n	n	n	n	x	x
Cc1ccc(NC(=O)C2(C)CCN2CCc2ccccc2)cc1O (stereo not drawn)	x	x	n	x	n	n	x	x
Cc1ccc(NC(=O)C(C)c2ccc(-c3ccccc3)c(F)c2)c(C)c1 (stereo not drawn)	n	n	n	n	9.6	n	n	n
NC(=O)c1c(NC(=O)c2ccccc2)sc2c1CCN(Cc1ccccc1)C2	n	n	n	n	12	n	n	n
O=c1[nH]nc(Cc2ccc(-c3cccc(Cl)c3)o2)c2ccccc12	n	n	n	n	14	n	n	n
COc1ccc(NC(=O)c2cc([N+](=O)[O-])ccc2NC(=O)CNCc2ccccn2)c(OC)c1	n	n	n	n	13	n	13	n
c1ccc(COc2ncnc3c2ncn3CCCNCC(c2ccccc2)c2ccccc2)cc1	x	x	n	x	13	n	11	30
COc1ccc(C(CCNCc2ccc(OC(C)C)cc2)c2ccccc2OC)cc1 (stereo not drawn)	n	n	n	n	12.6	n	15.1	25.4
O=C(NC(=S)Nc1ccc(S(=O)(=O)N2CCCCCC2)cc1)c1cccs1	n	n	n	n	13	n	9.4	n
O=C1/C(=C/c2ccco2)CCc2ccccc21	n	n	n	n	n	n	x	x
Cc1ccnc(NC(=S)N2CCN(c3cccc(C(F)(F)F)c3)CC2)c1	n	n	n	n	n	n	x	x
Cc1cc(C(=O)N/N=C/c2cc(Br)ccc2OC(=O)c2ccccc2)n[nH]1	n	n	n	n	17	n	n	n
CC1CCCN(S(=O)(=O)c2ccc3c(c2)OCCO3)C1 (stereo not drawn)	x	x	n	x	n	n	x	x
Cc1ccc(C(OCC(O)CNCc2ccc(F)cc2)c2ccccc2)cc1 (stereo not drawn)	n	n	n	n	14	n	24	n
SMILES	NLRP3 yeast inh	A1 inh	MC4R antagonist	NALP1 yeast inh	MC4R ag barr	Tb MetRS inh	MC4R barr conf	MOR-DOR barr ag
Cc1ccc(NC(=O)CCN2C(=O)c3cccc4cccc(c34)C2=O)cc1	n	n	n	n	19	n	n	n
COc1ccccc1C(O)(c1ccccc1)c1ccccc1OC	x	x	n	x	n	n	x	x
N#C/C(=C/c1ccc(N2CCCCC2)o1)C(=O)Nc1ccc(Cl)cc1	n	n	n	n	10	n	n	n
COc1ccc(C(=O)Nc2ccc(N3CCCCC3)cc2)cc1Br	n	n	n	n	13	n	n	n
Nc1ccc(C(=O)c2cccs2)cn1	n	n	n	n	n	n	x	x
COc1ccc(C(=O)c2cc([N+](=O)[O-])ccc2N2CCN(C)CC2)cc1	n	n	n	n	n	n	x	x
COc1ccc(OC)c2sc(NC(=O)CCSc3ccccc3)nc12	n	n	n	n	11	n	n	n
CCC(C)(C)C1CCC2(CC1)NC(=O)N(CC(=O)N(C)Cc1ccc(OC(F)F)cc1)C2=O (stereo not drawn)	n	n	n	x	17	n	n	n
Cc1ccc2nc(SCC(=O)Nc3ccc(C(N)=O)cc3)[nH]c2c1	n	n	n	n	n	n	x	x
Cc1ccc(CC2S/C(=N/c3ccccn3)NC2=O)cc1 (stereo not drawn)	n	n	n	n	14	n	n	n
O=S(=O)(CC(CN1CCOCC1)N1CCOCC1)c1ccccc1 (stereo not drawn)	n	n	n	n	9.6	n	n	n
Oc1ccc(C[C@@H]2CNC(=S)N2CCCCC2CCCCC2)cc1	n	n	n	n	14	n	11	n
CCCCc1ccc(NS(=O)(=O)c2cccs2)cc1	n	n	n	n	17.4	n	8.5	n
O=C(Nc1cccc(NC(=S)NC(=O)c2cccs2)c1)c1ccccc1	n	n	n	n	12	n	19	n
Cc1cc(CN2CCC(N3CCC(C(=O)NC4CC4)CC3)CC2)cc(C)c1O	n	n	n	n	n	n	x	x
Clc1ccc(SCc2csc(N3CCOCC3)n2)cc1	n	n	n	n	n	n	x	x
O=C(Nc1ccc(F)cc1)c1sc2cc(C(F)(F)F)cnc2c1-c1cccs1	n	n	n	n	11	n	n	n
CC(C)(C)c1ccc(C(=O)c2cn[nH]c2-c2ccccc2O)cc1	n	n	n	n	n	n	x	x
Cc1ccc(NC(=O)c2ccc3ccccc3n2)cc1S(=O)(=O)N1CCOCC1	n	n	n	n	n	n	x	x
COCCN(C(=O)CNC(=O)c1ccco1)C(C(=O)NC1CCCC1)c1ccccc1F (stereo not drawn)	n	n	n	n	n	n	x	x
CCOc1ccc(-c2cc(C(=O)NCc3ccc(C(F)(F)F)cc3)[nH]n2)c(C)c1	x	x	n	x	13	n	n	n
Cc1cccc2cc(COC(=O)c3ccccc3)c(=O)[nH]c12	n	n	n	n	n	n	x	x
